Assay results: PubChem BioAssay AID504383 (The Scripps Research Institute Molecular Screening Center, 2011)
The campaign covered roughly 2,500 compounds. About 1,200 (48%) were called active.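 How the source made its calls: active means mean activation above the low control average plus 3 SD, as set in the primary screen (cut at about 12% in these data); inactive means the rest.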 The set was probably picked from earlier hits. The list shows a part of the results.

Target: Troponin I, cardiac muscle (Homo sapiens) + Troponin T, cardiac muscle (Homo sapiens) + Troponin C, slow skeletal and cardiac muscles (Homo sapiens) (UniProt P19429+P45379+P63316)
Assay: calcium sensitizers of cardiac thin filaments – biochemical, IANBD-TnC fluorescence, triplicate, confirmation (AID 504383);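 further: 0% = DMSO at 0.472 mM calcium and 100% = DMSO at 2.9 mM calcium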
Details: IANBD-labeled cardiac RTF, Ca2+ sensitivity fluorescence; at 7.2 µM; stronger effect = higher value; scaled from EC20 to saturating calcium; tested at EC20 calcium, 0.472 mM
Procedure, shortened: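 System: Labelled thin filament complex | Technique: Filament fluorescence intensity | Benchmarks: Low control EC20 calcium, high control EC100 calcium | Timing: 15 min at 25 °C | Compound dosing: One dose, 7.2 µM nominal | Probe or stimulus: Ca2+ 0.472 mM, EC20 level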

SMILES	activation
C[C@H](CO)N1C[C@H](C)[C@@H](CN(C)C(=O)Nc2ccccc2)Oc2ccc(NC(=O)Nc3ccc4c(c3)OCO4)cc2C1=O	9.67% (inactive)
CCc1ccc(C(=O)NNc2ccccc2F)cc1	7.76% (inactive)
COc1ccc(C2NN=C(c3c[nH]c4ccccc34)C2O)cc1 (centres undefined)	36.2% (active)
Cc1ccc(C(C(=O)NC2CCCC2)N(C(=O)Cc2cccs2)c2cccc(C)c2C)o1 (centres undefined)	7.72% (inactive)
Cn1c(NC(=O)C[n+]2cc(-c3ccc(Cl)cc3)n3c2CCC3)cc(=O)n(C)c1=O	5.8% (inactive)
Cc1ccc(NS(=O)(=O)c2ccc(C(=O)N3CCN(c4ncccn4)CC3)cc2)cc1	3.55% (inactive)
Cc1ccc(C(C(=O)NC(C)(C)C)N(C(=O)c2csnn2)C2CC2)cc1 (centres undefined)	100% (active)
Cn1ncc2c(O/N=C(\N)c3ccc(C(F)(F)F)cc3)ncnc21	93.4% (active)
CCOC(=O)c1ccc(-n2c(CCC(=O)O)ccc2-c2cccs2)cc1	2.47% (inactive)
Cc1ccc(N=C2NC(=O)/C(=C/c3cn(C)c4ccccc34)S2)cc1C	6.33% (inactive)
CNC(=O)N(O)C1N(C)C(=O)N(CC(=O)OC)C1(C)C (centres undefined)	55.3% (active)
COCCCN(C(=O)c1cccnc1SC)c1c(N)n(Cc2ccccc2)c(=O)[nH]c1=O	48.1% (active)
CN1CCN(C2=CC3=CC(=C(C#N)C#N)CCC3CC2)CC1 (centres undefined)	6.77% (inactive)
Cc1ccc(S(=O)(=O)N2CCN(c3ncccn3)CC2)cc1C	4.74% (inactive)
COc1ccc(/C=N/N=C2/CC(C)(C)Cc3n[nH]c(=O)cc32)cc1	955% (active)
CC[n+]1c(/C=C/N(C)c2ccccc2)oc2ccc(F)cc21	14.5% (active)
COc1ccc(/C=C2\SC(=S)N(CCCC(=O)Nc3ccccn3)C2=O)cc1OC	9.09% (inactive)
COc1ccc(CCNC(=O)C2CC(c3c(Cl)cccc3Cl)=NO2)cc1 (centres undefined)	7.74% (inactive)
COc1ccccc1/C=C/C=C1\Oc2c(ccc(O)c2CN2CCN(CCO)CC2)C1=O	41.9% (active)
COc1ncnc2c1N=C1CC(C)(C)CC(N)=C1S2	70.2% (active)

SMILES	activation
C=CCN1C(=O)/C(=C/c2ccc(O)c(OC)c2)S/C1=N/c1nccs1	5.76% (inactive)
O=C(NCCN1CCOCC1)c1ccccc1N1C(=O)[C@@H]2Cc3c([nH]c4ccccc34)C(c3ccc(F)cc3)N2C1=O (some centres undefined)	4.51% (inactive)
CCN1/C(=C\c2ccc3cc(C)ccc3[n+]2CC)Sc2cc(C)c(C)cc21	6.91% (inactive)
Cc1ccc(C)c(C(=O)CCC(=O)NCc2ccc(Cl)cc2)c1	10.5% (inactive)
Cc1ccc([C@@H]2C3COCC=C3C(C#N)=C(N)C2(C#N)C#N)o1 (some centres undefined)	13.5% (active)
Cc1cc(S(=O)(=O)NC(C)C)ccc1OCC(=O)NCc1ccccc1	3.1% (inactive)
CCOC(=O)C(=O)Nc1nnc(COc2ccccc2)s1	9.76% (inactive)
COc1ccc(CN(Cc2cccn2C)S(=O)(=O)c2ccccc2)cc1	9.11% (inactive)
CC1=C(C(=O)OCCCCCl)C(c2cc3c(cc2Br)OCO3)NC(=O)N1 (centres undefined)	7.44% (inactive)
CCN1C(=O)/C(=C/C=C2\N(CC)c3cc(S(=O)(=O)N(C)C)ccc3N2c2ccccc2)SC1=S	10.6% (inactive)
CC(C)NC(=O)/C(C#N)=C\c1ccc(N(C)C)o1	215% (active)
Nc1c(C(=O)C2CC2)sc2nc(-c3ccccc3)cc(C(F)(F)F)c12	30.1% (active)
Cc1ccc(C(=O)COC(=O)C2CCC2)cc1	9.89% (inactive)
Cc1ncoc1C(=O)N1CCc2c([nH]c3ccccc23)C1C(C)(C)C (centres undefined)	2.53% (inactive)
COc1ccc2c(CC(=O)N[C@@H](Cc3c[nH]c4ccccc34)C(=O)O)cc(=O)oc2c1	16.7% (active)
CC(C)Cn1c(N)c(C(=O)COC(=O)c2cc(F)cc(F)c2)c(=O)n(C)c1=O	225% (active)
O=C1c2ccccc2C(Nc2cccnc2)N1Cc1ccccc1Cl (centres undefined)	54.5% (active)
Cc1cccc(N=Nc2c(O)[nH]c3ccc(F)cc23)c1	7.58% (inactive)
Cc1ccc(/C=C/C(=O)N2CCN(S(=O)(=O)c3ccc(C)c(C)c3)CC2)o1	17.9% (active)
CN1C/C(=C\c2ccc(N3CCOCC3)cc2)C(=O)/C(=C/c2ccc(N3CCOCC3)cc2)C1	11.8% (active)

SMILES	activation
COc1ccc(/C=C2\SC(c3ccc(C)cc3)=NC2=O)cc1OC	12.9% (active)
CC(C)C(=O)c1cc2c(cc1NC(=O)c1ccccc1)OCCO2	3.91% (inactive)
COc1ccc(CNc2oc(COc3ccccc3)nc2C#N)cc1	62.4% (active)
Cc1ccc(N=C2NC(=O)/C(=C/c3cccnc3)S2)cc1C	3.85% (inactive)
CCOC(=O)Cn1c(=NC(=O)c2cc(-c3cccs3)nc3ccccc23)sc2cc(S(N)(=O)=O)ccc21	1.79% (inactive)
COC(=O)c1sc(N2C(=O)C(O)=C(C(=O)c3ccc(C)o3)C2c2ccc(F)cc2)nc1C (centres undefined)	35% (active)
COC(=O)C1(C)NC(c2ccc(C)cc2)C2C(=O)N(c3ccc(F)cc3)C(=O)C21 (centres undefined)	17% (active)
COCCCn1c(=O)/c(=C\c2ccccc2OC(C)C)s/c1=C(/C#N)C(=O)Nc1ccc(C(=O)O)cc1	8.94% (inactive)
Cc1ccc(C2C3CN(C(C)C)CC=C3C(C#N)=C(N)C2(C#N)C#N)cc1 (centres undefined)	9.22% (inactive)
CC1=CN2C(=N)/C(=C/c3ccc([N+](=O)[O-])o3)C(=O)N=C2S1	14.5% (active)
CC(=O)N(C(C)=O)N1C(=O)c2cccc3c(N4CCOCC4)ccc(c23)C1=O	10.5% (inactive)
O=C1N(c2ccc(Cl)cc2)C(c2ccccc2)N2CCCN12 (centres undefined)	5.52% (inactive)
COc1ccc(C(=O)O)cc1S(=O)(=O)NCCc1ccccn1	5.17% (inactive)
C(=Cc1c[nH]c2ccccc12)c1nccc2ccccc12	16.3% (active)
COc1ccc(NC(=O)CCN2CCCC2)c(OC)c1	80.7% (active)
N#CC(C#N)=C1C=C2C=C(N3CCOCC3)CCC2CC1 (centres undefined)	-1.16% (inactive)
CCOC(=O)c1cc(C#N)c(SCC(=O)c2cc(C#N)c(SC)nc2C)[nH]c1=O	15.6% (active)
CN(C)/C=C1\SC(=S)N(c2ccc(Br)cc2)C1=O	75.9% (active)
O=C(CSc1nc2cc(Cl)ccc2s1)c1cc2ccccc2o1	107% (active)
